Source: PubChem BioAssay (several laboratories)
Sampled rows, rich in hits. Any-hit rate of the full collection: about 6.3%.
RORa activator – activators of orphan receptor RORA, primary screen, cell-based, luminescence; Nuclear receptor ROR-alpha (Homo sapiens), P35398; CHO-K1 Gal4-RORA LBD luciferase reporter; percent increase over mock-subtracted basal signal; activation, % at 10 µM; 65,000 tested, 1.5% active; AID 560, 2006;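 active means activation above the mean of all tested compounds plus 3 SD, cut at about 49% in these data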;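 further: 0% = DMSO-treated RORA cells and 100% = added signal equal to DMSO minus mock-transfected cells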
MT1-MMP txn act – MT1-MMP promoter reporter activation – cell-based, luciferase luminescence, primary screen | HT1080 MT1-MMP promoter luciferase reporter, overnight; active compounds read high | 86,000 tested, 0.16% active | activation factor at 10 µM;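 active means activation factor of at least 2 for MT1-MMP transcription at 10 µM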
SF1 activator – activators of human SF-1, primary screen, cell-based, CHO-K1, Gal4-SF-1 LBD, luciferase luminescence; Steroidogenic factor 1 (Homo sapiens), Q13285; 65,000 tested, 1.9% active; CHO-K1 Gal4-SF-1 LBD luciferase reporter; % increase over DMSO SF-1-specific signal; activation, % at 10 µM;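 active means activation above the mean activation of all tested compounds plus 3 SD, cut at about 50% in these data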
Target sequence (Q13285 whole entry, looked up, the tested form may be a part): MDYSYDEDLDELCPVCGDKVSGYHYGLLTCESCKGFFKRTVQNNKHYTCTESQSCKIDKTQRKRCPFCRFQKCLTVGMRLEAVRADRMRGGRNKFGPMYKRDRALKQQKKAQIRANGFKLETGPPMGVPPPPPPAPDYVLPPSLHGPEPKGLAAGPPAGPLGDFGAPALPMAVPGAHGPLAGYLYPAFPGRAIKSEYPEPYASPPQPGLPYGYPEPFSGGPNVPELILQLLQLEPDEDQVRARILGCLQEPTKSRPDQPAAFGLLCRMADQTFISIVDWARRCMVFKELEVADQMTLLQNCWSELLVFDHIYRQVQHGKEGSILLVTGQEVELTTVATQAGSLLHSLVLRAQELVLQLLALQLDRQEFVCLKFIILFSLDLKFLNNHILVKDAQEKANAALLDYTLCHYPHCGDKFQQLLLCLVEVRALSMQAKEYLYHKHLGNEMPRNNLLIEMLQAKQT
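Material: Transient Gal4-SF-1 LBD reporter, CHO-K1 | Input: 4,000 cells/well | Dosing: One dose, 10 µM compound, 1% DMSO | Incubation: 20 h compound treatment, 37 °C | Detection: SteadyLite luciferase luminescence | Evaluation: Percent activation relative to DMSO median and mock-transfected background | Benchmarks: DMSO-treated SF-1-transfected cells as negative, DMSO-treated mock-transfected cells lacking SF-1 as background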
M1 ag – M1 muscarinic receptor agonists, primary screen, CHO-M1 cells, Fluo-4 calcium, agonist mode. Muscarinic acetylcholine receptor M1. Fluo-4 calcium fluorescence; active compounds read high. B-score at 10 µM. 64,000 tested, 3% active;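 active means fluorescence rise, raw or as B-score row- and column-corrected plate score, outside the 99.7% band of its plate's samples, either direction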
M1 antag – antagonists of rat M1 muscarinic receptor; Muscarinic acetylcholine receptor M1 (Rattus norvegicus), P08482; CHO-M1 cells, Fluo-4 calcium, ACh EC80 antagonist mode; active compounds read low; B-score at 10 µM; 64,000 tested, 3.4% active;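 active means calcium fluorescence response, raw or row-and-column corrected B-score, differing from the plate sample mean either way at a set confidence level, mostly lower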
M1 antag confirm – rat M1 muscarinic receptor antagonists, confirmation, CHO cells, Fluo-4 calcium, duplicate | shares compounds with M1 antag | 1,700 tested, 43% active | calcium response (max-min fluorescence) at 10 µM | ACh EC80 antagonism; active compounds read low;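 active means calcium response below the same-plate mean of wells given acetylcholine alone at its 80%-effect dose, minus 3 SD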;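 further: raw fluorescence intensity difference in arbitrary instrument units and not normalized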
mGluR4 antag – human mGluR4 response to M1 antagonist hits, M1 allosteric modulator project, cell-based, antagonist mode, secondary assay 1; shares compounds with M1 antag; CHO-mGluR4 calcium flux, Fluo-4 fluorescence, glutamate EC80; active compounds read low; fluorescence response (max-min) at 10 µM; 1,700 tested, 0.9% active; AID 678, 2007;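 active means fluorescence response below the plate's average for near-maximal glutamate wells, less 3 SD of those wells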;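 further: raw unnormalized fluorescence span taken in the window right after glutamate addition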
* hit, by the source's call; nt = not tested or not shown.

SMILES	RORa activator	MT1-MMP txn act	SF1 activator	M1 ag	M1 antag	M1 antag confirm	mGluR4 antag
CCOc1cc(N2CCOCC2)c(OCC)cc1NC(=O)C(NC(=O)c1ccco1)C(C)C (configuration not stated)	-5	1.1	13	-0.024	0.13	nt	nt
CN(C(=O)c1cccc(C#N)c1)c1nnc(-c2cnccn2)s1	-2	1.1	5	2.4	0.15	nt	nt
CN(C)CCCOC(=O)C1c2ccccc2Oc2ccccc21	2	1.1	7	-1.1	-12*	22*	243
c1cncc(-c2nc(-c3cccs3)cs2)c1	40	1.4	10	-0.61	0.12	nt	nt
Cn1c(SCC(=O)c2cc3ccccc3o2)nnc1-c1ccccc1	16	1.2	4	-0.055	-2*	680	261
O=S(=O)(Nc1nc2ccccc2[nH]1)c1ccc(Cl)cc1	6	1.2	-6	0.16	-16*	70*	246
COc1ccc(-c2cn3c4c(sc3n2)CCCC4)cc1	-31	nt	-23	-0.24	0.42	nt	nt
Cc1nc2cc(CO)ccc2n1C	2	nt	11	-0.085	-5.1*	670	262
COC(=O)C(Cc1cnc[nH]1)NC(=O)C1CCC(=O)N1 (configuration not stated)	2	1	0	-0.71	0.37	nt	nt
c1ccc(-c2nc(N3CCCCC3)nc3ccccc23)cc1	nt	1.1	nt	nt	nt	nt	nt
Cc1nc(NCc2ccco2)[nH]c(=O)c1CCC(C)C	21	1.1	-8	0.95	-2.4*	619	289
O=C(CSc1nnc(-c2ccccc2)o1)OCc1ccccc1	-12	1.1	-4	-0.056	1.4	nt	nt
Cc1ccc2c(n1)CC(C)(C)C/C2=N\O	nt	1.1	nt	nt	nt	nt	nt
O=C(NCc1ccco1)c1ccc(COCC(F)(F)F)cc1	-15	1.1	4	-0.034	0.008	nt	nt
Cc1c(N(C)C)nc2ccccc2c1N	-10	1.2	-7	0.025	-2.3*	610	231
Cn1c(SCCN2CCCCC2)nnc1-c1ccccc1Br	15	1	-4	1	-2*	561*	249
CC(=O)Nc1cccc(OCC(O)Cn2c(C)nc3ccccc32)c1 (configuration not stated)	nt	1.2	nt	nt	nt	nt	nt
COc1cccc(OC)c1C(=O)Nc1ccc2c(c1)OCCO2	-2	1.2	-2	0.082	0.97	nt	nt
CC(Cc1cccs1)NC(=O)Nc1ccc(Cl)c(Cl)c1 (configuration not stated)	nt	1.7	nt	nt	nt	nt	nt
COC(=O)N1CC(c2ccccc2)CC1=O (configuration not stated)	-16	1.1	10	-0.031	-2.3*	694	253
Cc1nc(NCCCn2ccnc2)c2ccccc2n1	0	1.1	11	-0.022	0.24	nt	nt
Cc1nnc(SCC(=O)N2CCC(Cc3ccccc3)CC2)n(N)c1=O	3	1.1	6	-0.11	-3*	559	231
CCn1c(SCc2nc3cc(OC)c(OC)cc3c(=O)[nH]2)nnc1-c1ccncc1	-23	1.3	-17	-0.12	1.1	nt	nt
CC(C)(C)C(=O)/C=C/Nc1ccccc1O	nt	1.1	nt	nt	nt	nt	nt
COc1cccc(-n2ccnc2SCC(=O)NCc2ccccc2)c1	7	1	2	0.093	-2.7*	528	191
SMILES	RORa activator	MT1-MMP txn act	SF1 activator	M1 ag	M1 antag	M1 antag confirm	mGluR4 antag
CCCc1cc(=O)oc2cc3oc(C)c(C)c3cc12	-10	1	-2	0.44	-0.38	nt	nt
COc1ccc(-c2nnc(SCC(=O)NCc3cccs3)n2C(C)C)cc1	nt	1.1	nt	nt	nt	nt	nt
O=S(=O)(/N=C/c1c(O)ccc2ccccc12)c1cccs1	nt	1.1	nt	nt	nt	nt	nt
CCc1nc2ccccc2n1CCC(=O)O	nt	1.2	nt	nt	nt	nt	nt
CCOc1ccccc1N1CCN(CC(O)COc2ccc3c(C)cc(=O)oc3c2)CC1 (configuration not stated)	1	nt	-11	1.1	-1.5*	455*	264
Cn1c(Sc2nc3ccccc3n2C)nc2ccccc21	-13	1.2	-19	0.11	-0.0065	nt	nt
CN1CCc2c(sc3c2C(=O)NC(c2ccco2)N3)C1 (configuration not stated)	-2	1.1	6	3.5	0.63	nt	nt
N=c1c2c(n(Cc3ccc(Cl)c(Cl)c3)c3c1CCC3)CCCC2	17	1	-7	-0.35	-2.4*	433*	236
CC(C)CCn1nnnc1C(c1ccc(F)cc1)N1CCC(C(N)=O)CC1 (configuration not stated)	-14	1.1	0	-0.36	-0.46	nt	nt
COc1cc(S(=O)(=O)NCC2OCCc3ccccc32)ccc1-n1cnnn1 (configuration not stated)	nt	0.9	nt	nt	nt	nt	nt
Cc1ccc(OCC(=O)Nc2ccc(N(C)C)cc2)cc1	0	1.1	4	-1.6	-0.35	nt	nt
CC1CCCN(CCC(=O)c2ccc(Br)cc2)C1 (configuration not stated)	6	1	-6	-0.38	-4.5*	500	215
O=C(CN1CCN(c2ccccn2)CC1)N1c2ccccc2Sc2ccc(C(F)(F)F)cc21	-22	1.2	-4	-0.3	-4*	450*	171
Cc1cccc(NC(=O)C2CCN(S(=O)(=O)c3cccs3)CC2)n1	-4	nt	6	-2	-2.9*	637	270
Cc1ccc(-n2ncc3c(NCC4CCCO4)ncnc32)c(C)c1 (configuration not stated)	-12	1.1	1	0	-3.6*	504	167
CCC(=O)Nc1cccc(-c2nc3ccccc3o2)c1	8	1.4	42	-0.87	0.47	nt	nt
CCc1ccccc1N(C(=O)CCC(=O)Nc1cc(C)on1)C(C(=O)NC1CCCC1)c1ccco1 (configuration not stated)	-10	1.1	11	0.51	0.45	nt	nt
CC(C)(C)C(=O)/C=C(\N)c1ccncc1	-5	1.1	2	-0.21	-0.65	nt	nt
